Results reported in ChEMBL document CHEMBL5625189, “Discovery of new diaryl ether inhibitors against Mycobacterium tuberculosis targeting the minor portal of InhA” (Eur J Med Chem, 2023).
pIC50: −log10 of the molar value. Activity calls are given as the source filed them. No cut-off for these calls is given here.

How the values were obtained:
[1] = target: T1, Enoyl-[acyl-carrier-protein] reductase [NADH] (Mycobacterium tuberculosis, UniProt P9WGR1); test: Inhibition of his6-tagged Mycobacterium tuberculosis InhA using trans-2-dodecenoyl-coenzyme as substrate in presence of […]; details: for pIC50: read-out: IC50
T1 sequence (P9WGR1 whole entry): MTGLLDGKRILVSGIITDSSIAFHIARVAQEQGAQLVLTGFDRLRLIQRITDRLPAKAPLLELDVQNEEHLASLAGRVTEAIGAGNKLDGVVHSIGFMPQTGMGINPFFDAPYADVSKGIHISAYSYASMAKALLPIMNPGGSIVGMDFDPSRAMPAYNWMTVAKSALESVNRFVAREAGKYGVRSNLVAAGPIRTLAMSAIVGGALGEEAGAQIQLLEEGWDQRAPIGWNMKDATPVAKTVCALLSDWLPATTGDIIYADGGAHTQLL

[2] = test system: Mycobacterium tuberculosis; test: Antimycobacterial activity against Mycobacterium tuberculosis H37Rv assessed as reduction in microbial growth incubated for 6 days by broth dilution method; assay type: functional; details: 144 h, time 6 day
Procedure, shortened: (§1)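 Mtb H37Rv pellicle cells dispersed with glass beads in 7H9-0.2% glycerol, clumps removed by low-speed spin; twofold serial dilutions (DMSO stocks 1 or 10 mM) in 7H9, inoculum OD600 0.1; 6 days at 37 °C, then MTT added, 1 day more; SDS solubilisation, OD 570 nm; MIC = lowest concentration inhibiting growth, ≥3 independent experiments.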

[3] = target: T2, Enoyl-[acyl-carrier-protein] reductase [NADH] (Mycobacterium tuberculosis) (UniProt P9WGR1); test: Inhibition of his6-tagged Mycobacterium tuberculosis InhA using trans-2-dodecenoyl-coenzyme as substrate at 50 uM in presence of […] relative to control
T2 sequence (whole entry): T1 sequence (P9WGR1 whole entry)

[4] = test system: Mycobacterium tuberculosis; test: Antimycobacterial activity against Mycobacterium tuberculosis H37Rv assessed as reduction in microbial growth; assay type: functional; procedure, shortened: as §1
[5] = target: T2, Enoyl-[acyl-carrier-protein] reductase [NADH] (Mycobacterium tuberculosis); test: Inhibition of his6-tagged Mycobacterium tuberculosis InhA using trans-2-dodecenoyl-coenzyme as substrate at 200 uM in presence of […] relative to control
[6] = target: T2, Enoyl-[acyl-carrier-protein] reductase [NADH] (Mycobacterium tuberculosis); test: Inhibition of his6-tagged Mycobacterium tuberculosis InhA using trans-2-dodecenoyl-coenzyme as substrate at 500 uM in presence of […] relative to control
[7] = target: T2, Enoyl-[acyl-carrier-protein] reductase [NADH] (Mycobacterium tuberculosis); test: Inhibition of his6-tagged Mycobacterium tuberculosis InhA using trans-2-dodecenoyl-coenzyme as substrate at 10 uM in presence of […] relative to control
[8] = Selectivity index, ratio of IC50 for cytotoxicity against human HCT-116 cells assessed as inhibition of cell growth to MIC for antimycobacterial activity against Mycobacterium tuberculosis H37Rv assessed as reduction in microbial growth; assay type: toxicity, cell-based
Procedure, shortened: (§2)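 Selectivity index: IC50 on each human cell line (72 h SRB assay) divided by MIC against Mtb H37Rv (MTT microassay).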

WI-38 = test: Cytotoxicity against human WI-38 cells assessed as inhibition of cell growth incubated for 72 hrs by SRB assay; assay type: functional, cell-based; details: WI-38, 72 h
Procedure, shortened: (§3)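 Seeded 24 h before dosing (HCT116 1500, CACO2 2500, HepG2 9000, WI38hTERT 3500 cells/well); HCT116 in DMEM high-glucose, others in MEM, 10% FBS (20% for CACO2); serial 2-fold dilutions for 72 h at 37 °C, 5% CO2; SRB staining, OD 490 nm; background-subtracted, normalized to untreated; duplicate points, ≥3 independent experiments; IC50 by four-parameter logistic fit.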

[9] = Selectivity index, ratio of IC50 for cytotoxicity against human HepG2 cells assessed as inhibition of cell growth to MIC for antimycobacterial activity against Mycobacterium tuberculosis H37Rv assessed as reduction in microbial growth; assay type: toxicity, cell-based; procedure, shortened: as §2
Caco-2 = test: Cytotoxicity against human Caco-2 cells assessed as inhibition of cell growth incubated for 72 hrs by SRB assay; assay type: functional, cell-based; details: Caco-2, 72 h; procedure, shortened: as §3
HCT-116 = test: Cytotoxicity against human HCT-116 cells assessed as inhibition of cell growth incubated for 72 hrs by SRB assay; assay type: functional, cell-based; details: HCT-116, 72 h; procedure, shortened: as §3
[10] = Selectivity index, ratio of IC50 for cytotoxicity against human WI-38 cells assessed as inhibition of cell growth to MIC for antimycobacterial activity against Mycobacterium tuberculosis H37Rv assessed as reduction in microbial growth; assay type: toxicity, cell-based; procedure, shortened: as §2
HepG2 = test: Cytotoxicity against human HepG2 cells assessed as inhibition of cell growth incubated for 72 hrs by SRB assay; assay type: functional, cell-based; details: HepG2, 72 h; procedure, shortened: as §3
[11] = Selectivity index, ratio of IC50 for cytotoxicity against human Caco-2 cells assessed as inhibition of cell growth to MIC for antimycobacterial activity against Mycobacterium tuberculosis H37Rv assessed as reduction in microbial growth; assay type: toxicity, cell-based; procedure, shortened: as §2
[12] = target: T1, Enoyl-[acyl-carrier-protein] reductase [NADH]; test: Inhibition of Mycobacterium tuberculosis H37Rv InhA using trans-2-dodecenoyl-coenzyme A as substrate in presence of NADH
[13] = target: T2, Enoyl-[acyl-carrier-protein] reductase [NADH] (Mycobacterium tuberculosis); test: Inhibition of his6-tagged Mycobacterium tuberculosis InhA using trans-2-dodecenoyl-coenzyme as substrate at 100 uM in presence of […] relative to control

[N-]=[N+]=NCc1ccc(Oc2ccccc2)c(O)c1 showed a pIC50 [1] of 6.07.
In the case of COc1ccc2cc(C(=O)NCc3cn(Cc4ccc(Oc5ccccc5)c(O)c4)nn3)c(=O)oc2c1, the MIC [2] was over 5 µg/mL and the pIC50 [1] was 6.46.
O=c1ccc2ccc(OCc3cn(Cc4ccc(Oc5ccccc5O)cc4)nn3)cc2o1 gave an MIC [2] of 2.2 µg/mL and an inhibition [3] of 10%.
With O=C(O)c1cn(C2CC2)c2cc(N3CCNCC3)c(F)cc2c1=O [CIPROFLOXACIN] the MIC [2] was 0.8 µg/mL and the IC50 [1] was “Not Active”.
CCCCCCCCc1ccc(Oc2ccccc2)c(O)c1 gave an MIC [4] of 6.4 µM.
Compound CCN(CC)c1ccc2cc(C(=O)NCc3cn(Cc4ccc(Oc5ccccc5)c(O)c4)nn3)c(=O)oc2c1 has an MIC [2] of over 54 µg/mL and a pIC50 [1] of 5.45.
For C#CCNC(=O)c1cc2ccccc2oc1=O, the inhibition [5] was “inactive”.
With C#CCOc1cc(=O)oc2ccccc12 the inhibition [6] was “inactive”.
With CCCCCCc1ccc(Oc2ccc(Cn3cc(CNc4ccc([N+](=O)[O-])c5nonc45)nn3)cc2)c(O)c1 the MIC [2] was 1.4 µg/mL, the inhibition [7] was 11.4% and the selectivity ratio [8] was 3.5. For the same compound, the pIC50 (WI-38) was 4.28, the selectivity ratio [9] was 10.8 and the pIC50 (Caco-2) was 4.58. For the same compound, the inhibition [3] was 32.3%, the pIC50 (HCT-116) was 5.06 and the selectivity ratio [10] was 21.2. For the same compound, the pIC50 (HepG2) was 4.57 and the selectivity ratio [11] was 10.5.
Compound C#CCNC(=O)c1cc2ccc(N(CC)CC)cc2oc1=O has an inhibition [6] of 10%.
Oc1cc2ccc1Oc1ccc(cc1)CCc1ccc(c(O)c1)Oc1ccc(cc1)CC2 gave a pIC50 [12] of 5.33.
For O=[N+]([O-])c1ccc(NCc2cn(Cc3ccc(Oc4ccccc4)c(O)c3)nn2)c2nonc12, the MIC [2] was 4.6 µg/mL and the pIC50 [1] was 6.34.
O=c1ccc2ccc(OCc3cn(Cc4ccc(Oc5ccccc5)c(O)c4)nn3)cc2o1 showed an MIC [2] of 2.2 µg/mL and a pIC50 [1] of 6.79.
Work on CCCCCCc1ccc(Oc2ccc(Cn3cc(CNC(=O)c4cc5ccc(N(CC)CC)cc5oc4=O)nn3)cc2)c(O)c1 yielded an MIC [2] of over 60 µg/mL, an inhibition [7] of 31.5% and an inhibition [3] of 53.7%.
C#CCOc1ccc2ccc(=O)oc2c1 gave an inhibition [13] of 30% and an inhibition [5] of 99%.
For C#CCOc1ccc2c(C)cc(=O)oc2c1, the inhibition [6] was 90% and the inhibition [5] was 37%.
Work on COc1cccc2cc(C(=O)NCc3cn(Cc4ccc(Oc5ccccc5)c(O)c4)nn3)c(=O)oc12 yielded an MIC [2] of 5 µg/mL and a pIC50 [1] of 6.13.
CCN(CC)c1ccc2c(OCc3cn(Cc4ccc(Oc5ccccc5)c(O)c4)nn3)cc(=O)oc2c1 showed an MIC [2] of 0.7 µg/mL, a selectivity ratio [8] of 0.4 and a pIC50 (WI-38) of 6.22. For the same compound, the selectivity ratio [9] was 1.3, the pIC50 (Caco-2) was 5.96 and the pIC50 [1] was 7.27. For the same compound, the pIC50 (HCT-116) was 6.28, the selectivity ratio [10] was 0.5 and the pIC50 (HepG2) was 5.80. For the same compound, the selectivity ratio [11] was 0.9.
Work on CN(C)S(=O)(=O)c1ccc(NCc2cn(Cc3ccc(Oc4ccccc4)c(O)c3)nn2)c2nonc12 yielded an MIC [2] of over 52 µg/mL and a pIC50 [1] of 6.13.
O=C(NCc1cn(Cc2ccc(Oc3ccccc3)c(O)c2)nn1)c1cc2ccccc2oc1=O gave an MIC [2] of 4.7 µg/mL and a pIC50 [1] of 6.22.
Cc1cc(=O)oc2cc(OCc3cnnn3Cc3ccc(Oc4ccccc4)c(O)c3)ccc12 gave a pIC50 [1] of 6.29.
For O=c1ccc2ccc(OCc3cnnn3Cc3ccc(Oc4ccccc4)c(O)c3)cc2o1, the pIC50 [1] was 6.20.
Compound O=c1cc(OCc2cn(Cc3ccc(Oc4ccccc4)c(O)c3)nn2)c2ccccc2o1 has an MIC [2] of 2.2 µg/mL and a pIC50 [1] of 6.74.
O=C(NCc1cn(Cc2ccc(Oc3ccccc3)c(O)c2)nn1)c1cc2cc(O)ccc2oc1=O showed an MIC [2] of over 4.8 µg/mL and a pIC50 [1] of 6.07.
Cc1cc(=O)oc2cc(OCc3cn(Cc4ccc(Oc5ccccc5)c(O)c4)nn3)ccc12 showed an MIC [2] of 0.6 µg/mL, a selectivity ratio [8] of 19.1 and a pIC50 (WI-38) of under 4.00. The selectivity ratio [9] was 24.8, the pIC50 (Caco-2) was 4.60 and the pIC50 [1] was 6.69. The pIC50 (HCT-116) was 4.62, the selectivity ratio [10] was over 80 and the pIC50 (HepG2) was 4.51. The selectivity ratio [11] was 20.
